According to ChEMBL document CHEMBL5303300, “EUbOPEN Chemogenomics Library - Multiplex” (2023):
Several values for one entry are separate records, joined by “and”; a condition that tells them apart may be missing. Identical values can stand only once.

Legend:
Type in all cases: toxicity, cell-based
U2OS = experiment: Multiplex assay against U2OS; settings: human, 10 µM, compound concentration 10 uM, number of replicates 2
How it was run: (§1)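 Cells were classed with CellPathfinder machine-learning gating, first as Hoechst high-intensity objects or normal cells, then (normal cells) as healthy, pyknosed or fragmented nuclei, and finally (pyknosed cells) as mitotic or apoptotic. Staining of live cells at seeding used Hoechst33342, BioTracker Green Microtubule Cytoskeleton Dye, MitoTracker Red and Annexin V Alexa Fluor 680, with imaging on a CQ1 microscope at 37°C and 5% CO2 after compound addition. Tubulin, mitochondrial-mass and membrane-permeability phenotypes are per cents of healthy-nucleus cells.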

HEK-293T = experiment: Multiplex assay against HEK293T; settings: human, 10 µM, compound concentration 10 uM, number of replicates 2; how it was run: as §1
Fibroblast = experiment: Multiplex assay against human fibroblast; settings: 10 µM, compound concentration 10 uM, number of replicates 2; how it was run: as §1

Structure (SMILES): CNC(=O)c1nn(C)c2c1C(C)(C)Cc1cnc(Nc3ccc(N4CCN(C)CC4)cc3)nc1-2 [MILCICLIB]
- Population Apoptotic (%) (U2OS; 12 h): 66% and 80% and 69% and 62%
- Population Healthy Nuclei (%) (U2OS; 12 h): 67% [middle of 4 runs]
- Population Hoechst High Intensity Objects (%) (U2OS; 12 h): 0%
- Population Mitochondria Different-Phenotype (%) (U2OS; 12 h): 50% and 57% and 45% and 40%
- Population Mitotic Cells (%) (U2OS; 12 h): 33% and 19% and 30% and 37%
- Population Normal (%) (U2OS; 12 h): 100% and 99%
- Population Pyknosed Nuclei (%) (U2OS; 12 h): 39% [middle of 4 runs]
- Population Tubulin-Different-Phenotype (%) (U2OS; 12 h): 85% and 92% and 76% and 74%
- Population Apoptotic (%) (U2OS; 24 h): 85% and 89% and 80%
- Population Healthy Nuclei (%) (U2OS; 24 h): 50% [middle of 4 runs]
- Population Hoechst High Intensity Objects (%) (U2OS; 24 h): 0%
- Population Mitochondria Different-Phenotype (%) (U2OS; 24 h): 78% and 64% and 65% and 59%
- Population Mitotic Cells (%) (U2OS; 24 h): 14% and 10% and 19%
- Population Normal (%) (U2OS; 24 h): 100% and 99%
- Population Pyknosed Nuclei (%) (U2OS; 24 h): 57% and 43% and 45% and 36%
- Population Tubulin-Different-Phenotype (%) (U2OS; 24 h): 78% and 92% and 77% and 69%
- Population Apoptotic (%) (U2OS; 48 h): 93% and 84% and 92% and 89%
- Population Healthy Nuclei (%) (U2OS; 48 h): 26% [middle of 4 runs]
- Population Hoechst High Intensity Objects (%) (U2OS; 48 h): 0% and 1%
- Population Membrane Permeable-Phenotype (%) (U2OS; 48 h): 28% and 36% and 26%
- Population Mitochondria Different-Phenotype (%) (U2OS; 48 h): 100% and 54% and 69%
- Population Mitotic Cells (%) (U2OS; 48 h): 6% and 15% and 7% and 10%
- Population Normal (%) (U2OS; 48 h): 100% and 98%
- Population Pyknosed Nuclei (%) (U2OS; 48 h): 76% and 42% and 68% and 57%
- Population Tubulin-Different-Phenotype (%) (U2OS; 48 h): 71% and 81% and 77%
- Population Apoptotic (%) (HEK-293T; 12 h): 71% and 63% and 94% and 80%
- Population Fragmented Nuclei (%) (HEK-293T; 12 h): 2% and 5% and 0%
- Population Healthy Nuclei (%) (HEK-293T; 12 h): 86% and 83% and 89% and 90%
- Population Hoechst High Intensity Objects (%) (HEK-293T; 12 h): 16% and 14% and 15% and 12%
- Population Membrane Permeable-Phenotype (%) (HEK-293T; 12 h): 3% and 1% and 0% and 2%
- Population Mitochondria Different-Phenotype (%) (HEK-293T; 12 h): 81% and 80% and 79% and 71%
- Population Normal (%) (HEK-293T; 12 h): 83% and 85% and 84% and 87%
- Population Pyknosed Nuclei (%) (HEK-293T; 12 h): 10% and 7% and 8%
- Population Tubulin-Different-Phenotype (%) (HEK-293T; 12 h): 94% and 95% and 91%
- Total Cell Count (HEK-293T; 12 h): 247 and 254 and 304 and 272
- Population Apoptotic (%) (HEK-293T; 24 h): 73% and 83% and 95% and 70%
- Population Fragmented Nuclei (%) (HEK-293T; 24 h): 3% and 4% and 1%
- Population Healthy Nuclei (%) (HEK-293T; 24 h): 91% and 89% and 88% and 93%
- Population Hoechst High Intensity Objects (%) (HEK-293T; 24 h): 16% and 15% and 14%
- Population Membrane Permeable-Phenotype (%) (HEK-293T; 24 h): 2% and 0% and 1%
- Population Mitochondria Different-Phenotype (%) (HEK-293T; 24 h): 86% and 85% and 82% and 78%
- Population Normal (%) (HEK-293T; 24 h): 83% and 84% and 85%
- Population Pyknosed Nuclei (%) (HEK-293T; 24 h): 5% and 6%
- Population Tubulin-Different-Phenotype (%) (HEK-293T; 24 h): 93% and 92% and 90%
- Total Cell Count (HEK-293T; 24 h): 355 and 365 and 395
- Population Apoptotic (%) (HEK-293T; 48 h): 82% and 77% and 88% and 76%
- Population Fragmented Nuclei (%) (HEK-293T; 48 h): 3% and 1%
- Population Healthy Nuclei (%) (HEK-293T; 48 h): 90% and 88% and 93%
- Population Hoechst High Intensity Objects (%) (HEK-293T; 48 h): 19% and 16% and 11% and 14%
- Population Membrane Permeable-Phenotype (%) (HEK-293T; 48 h): 2% and 1% and 0%
- Population Mitochondria Different-Phenotype (%) (HEK-293T; 48 h): 91% and 90% and 94% and 89%
- Population Mitotic Cells (%) (HEK-293T; 48 h): 17% and 22% and 12% and 23%
- Population Normal (%) (HEK-293T; 48 h): 80% and 83% and 88% and 85%
- Population Pyknosed Nuclei (%) (HEK-293T; 48 h): 5% and 8% and 6% and 4%
- Population Tubulin-Different-Phenotype (%) (HEK-293T; 48 h): 93% and 89% and 88%
- Total Cell Count (HEK-293T; 48 h): 395 and 386 and 413 and 401
- Population Apoptotic (%) (Fibroblast; 12 h): 44% and 41% and 38% and 43%
- Population Fragmented Nuclei (%) (Fibroblast; 12 h): 8% and 14% and 10% and 12%
- Population Healthy Nuclei (%) (Fibroblast; 12 h): 78% and 69% and 75% and 76%
- Population Hoechst High Intensity Objects (%) (Fibroblast; 12 h): 0%
- Population Membrane Permeable-Phenotype (%) (Fibroblast; 12 h): 10% and 5% and 9% and 11%
- Population Mitochondria Different-Phenotype (%) (Fibroblast; 12 h): 6% and 10% and 4%
- Population Mitotic Cells (%) (Fibroblast; 12 h): 56% and 58% and 61%
- Population Normal (%) (Fibroblast; 12 h): 99% and 100%
- Population Pyknosed Nuclei (%) (Fibroblast; 12 h): 12% and 16% and 13% and 10%
- Population Tubulin-Different-Phenotype (%) (Fibroblast; 12 h): 77% and 75% and 67% and 55%
- Total Cell Count (Fibroblast; 12 h): 202 and 150 and 248 and 210
- Population Apoptotic (%) (Fibroblast; 24 h): 50% and 39% and 52%
- Population Fragmented Nuclei (%) (Fibroblast; 24 h): 18% and 13% and 19%
- Population Healthy Nuclei (%) (Fibroblast; 24 h): 71% and 74% and 70% and 73%
- Population Hoechst High Intensity Objects (%) (Fibroblast; 24 h): 0%
- Population Membrane Permeable-Phenotype (%) (Fibroblast; 24 h): 6% and 0% and 4% and 3%
- Population Mitochondria Different-Phenotype (%) (Fibroblast; 24 h): 7% and 9% and 11% and 6%
- Population Mitotic Cells (%) (Fibroblast; 24 h): 50% and 60% and 47%
- Population Normal (%) (Fibroblast; 24 h): 99% and 100%
- Population Pyknosed Nuclei (%) (Fibroblast; 24 h): 9% and 12% and 7%
- Population Tubulin-Different-Phenotype (%) (Fibroblast; 24 h): 75% and 71% and 65% and 55%
- Total Cell Count (Fibroblast; 24 h): 250 and 149 and 287 and 240
- Population Apoptotic (%) (Fibroblast; 48 h): 60% and 63% and 72% and 73%
- Population Fragmented Nuclei (%) (Fibroblast; 48 h): 16% and 21% and 20% and 22%
- Population Healthy Nuclei (%) (Fibroblast; 48 h): 71% and 58% and 67% and 63%
- Population Hoechst High Intensity Objects (%) (Fibroblast; 48 h): 0%
- Population Membrane Permeable-Phenotype (%) (Fibroblast; 48 h): 7% and 6% and 3% and 2%
- Population Mitochondria Different-Phenotype (%) (Fibroblast; 48 h): 11% and 9% and 13% and 6%
- Population Mitotic Cells (%) (Fibroblast; 48 h): 40% and 36% and 27% and 26%
- Population Normal (%) (Fibroblast; 48 h): 100%
- Population Pyknosed Nuclei (%) (Fibroblast; 48 h): 12% and 20% and 13%
- Population Tubulin-Different-Phenotype (%) (Fibroblast; 48 h): 66% and 57% and 56% and 48%
- Total Cell Count (Fibroblast; 48 h): 241 and 162 and 294 and 249
